One series concerns Rattus norvegicus. The series is described as follows: Antiarrhythmic activity in aconitine-intoxicated iv dosed Ivanovas rat assessed as inhibition of ventricular dysfunction. The series is classed as functional, Heart. In outline:
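Male Ivanovas rats (300–350 g) were anaesthetised with urethane 1.25 g/kg ip. Compound was given iv at 5 mg/kg 5 min before saphenous vein infusion of aconitine ([…], 0.1 ml/min). Lead II ECG was recorded every 30 s. Read-out was aconitine per 100 g causing ventricular extrasystoles, tachycardia and fibrillation versus untreated controls. Used 24 rats/compound; Student's t-test.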

The test system of another series is Mus musculus. The series is described as follows: Antianxiety activity in ip dosed Albino mouse assessed as increase in locomotor activity after 30 mins relative to Diazepam. Type of series: functional.
Series [1] in a line: Acute toxicity in rat. Type of series: organism-based. The settings on record: in vivo.

The results in this text go back to ChEMBL document CHEMBL1629505, “Antiarrhythmic, serotonin antagonist and antianxiety activities of novel substituted thiophene derivatives synthesized from 2-amino-4,5,6,7-tetrahydro-N-phenylbenzo[b]thiophene-3-carboxamide” (Eur J Med Chem, 2010).

A word on the LD50: it is the dose expected to kill half of the subjects tested. As for `N#Cc1c(NC(=S)NC(=O)c2ccccc2)sc2c1CCCC2`, the LD100 increase in the series with Rattus norvegicus is 84%. Besides, the Ratio with Mus musculus is 10. The compound further registered an LD50 in series [1] of 175 mg/kg.

`COc1cccc(NC(=O)c2c(N)sc3c2CCCC3)c1`: in the series with Mus musculus, the Ratio amounted to 4. The LD50 in series [1] came to 121 mg/kg.

Regarding `COc1cccc(-n2nnc3sc4c(c3c2=O)CCCC4)c1`, the LD100 increase in the series on Rattus norvegicus is recorded as 75%. In addition, the Ratio in the series on Mus musculus came to 4. For the same compound, the LD50 in series [1] turned out to be 124 mg/kg.

Consider `N#Cc1c(N)sc2c1CCCC2`, for which, in the series with Mus musculus, the Ratio was determined as 1. The LD50 in series [1] was found to be 152 mg/kg.

`N#Cc1c(NC(=O)CCl)sc2c1CCCC2`: the LD100 increase in the series on Rattus norvegicus is on record as 73.1%. The Ratio in the series on Mus musculus was determined as 3. Besides, the LD50 in series [1] was determined as 194 mg/kg.

For `COc1cccc(-n2c(=S)[nH]c3sc4c(c3c2=O)CCCC4)c1`, the LD100 increase in the series with Rattus norvegicus is given as 76%. In the series with Mus musculus, the Ratio was 3. For the same compound, the LD50 in series [1] is 210 mg/kg.

On to `COc1cccc(NC(=O)c2c(NC(=O)c3ccccc3)sc3c2CCCC3)c1`, for which the LD100 increase in the series on Rattus norvegicus is reported as 67.9%. In addition, the Ratio in the series on Mus musculus turned out to be 2. Besides, the 50% lethal dose (LD50) in series [1] amounted to 236 mg/kg.

With `COc1cccc(NC(=O)c2c(NC(=O)/C=C/c3ccccc3)sc3c2CCCC3)c1`, the LD100 increase in the series on Rattus norvegicus is given as 74.6%. The Ratio with Mus musculus was 5. The same compound returned a 50% lethal dose (LD50) in series [1] of 276 mg/kg.

As for `COc1cccc(-n2c(-c3ccccc3)nc3sc4c(c3c2=O)CCCC4)c1`, in the series with Rattus norvegicus, the LD100 increase was 70.1%. In the series with Mus musculus, the Ratio is on record as 5. In addition, in series [1], the LD50 stood at 136 mg/kg.

Turning to `COc1cccc(-n2c(/C=C/c3ccccc3)nc3sc4c(c3c2=O)CCCC4)c1`, the LD100 increase in the series with Rattus norvegicus was determined as 82%. Also, in the series on Mus musculus, the Ratio was found to be 7. The LD50 in series [1] was 243 mg/kg.

Regarding `N#Cc1c(NC(=O)/C=C/c2ccccc2)sc2c1CCCC2`, the LD100 increase with Rattus norvegicus was 77.5%. In addition, in the series on Mus musculus, the Ratio is reported as 5. For the same compound, the LD50 in series [1] was determined as 186 mg/kg.

Take `N=c1oc(-c2ccccc2)nc2sc3c(c12)CCCC3`: the LD100 increase in the series on Rattus norvegicus is on record as 68.15%. In addition, the Ratio in the series on Mus musculus is on record as 3. Also, the LD50 in series [1] came to 224 mg/kg.

For `N=c1oc(/C=C/c2ccccc2)nc2sc3c(c12)CCCC3`, in the series with Rattus norvegicus, the LD100 increase came out at 80.1%. In addition, the Ratio in the series on Mus musculus came out at 6. The compound further had an LD50 in series [1] of 244 mg/kg.

On to `N#Cc1c(-n2c(O)csc2=N)sc2c1CCCC2`, for which the LD100 increase in the series on Rattus norvegicus is 82.1%. For the same compound, the Ratio in the series with Mus musculus was determined as 12. Besides, the median lethal dose (LD50) in series [1] amounted to 274 mg/kg.

Regarding `N#Cc1c(N2C(=O)C=CC2=O)sc2c1CCCC2`, the Ratio in the series with Mus musculus worked out at 3. The compound further displayed an LD50 in series [1] of 234 mg/kg.

Consider `N=c1c2c3c(sc2nc(S)n1C(=O)c1ccccc1)CCCC3`, for which the LD100 increase in the series with Rattus norvegicus is 84.3%. In the series on Mus musculus, the Ratio was 5. Also, in series [1], the LD50 is 221 mg/kg.

Regarding `N#Cc1c(/N=C/c2ccccc2)sc2c1CCCC2`, the LD100 increase in the series on Rattus norvegicus is recorded as 73.6%. In addition, the Ratio in the series on Mus musculus came out at 2. The LD50 in series [1] came out at 246 mg/kg.

For the compound `N#Cc1c(N2C(=S)N=C(c3ccccc3)OC2c2ccccc2)sc2c1CCCC2` (centres undefined), in the series on Rattus norvegicus, the LD100 increase was 84%. For the same compound, in the series on Mus musculus, the Ratio is 16. In series [1], the LD50 was found to be 297 mg/kg.

On to `O=C1CC2(CCCC2)CC(=O)N1CCCCN1CCN(c2ncccn2)CC1` [BUSPIRONE], for which the LD50 in series [1] is 113 mg/kg.

For `CCN(CC)CC(=O)Nc1c(C)cccc1C` [LIDOCAINE], in the series on Rattus norvegicus, the LD100 increase worked out at 65%.

Regarding `CCN(CC)CCNC(=O)c1ccc(N)cc1` [PROCAINAMIDE], the LD100 increase with Rattus norvegicus was determined as 65%.
